Series [1] is described as follows: Oleyl alcohol-water partition coefficient, Rm of the compound measured at 0% methanol by reverse-phase thin layer chromatography. It is filed as physicochemical. The gist of the method: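 Reversed-phase TLC on Kieselguhr G impregnated with oleyl alcohol. Mobile phases were methanol–water with ammonia and KCl, pH* 10.5, ionic strength 0.1 M, methanol 30–55% (w/w). Each compound had 10–12 Rm determinations at each methanol concentration.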

Series [2] in a line: Dissociation constant, pKa of the compound by UV-visible spectrophotometer analysis. Type of series: physicochemical.
A short description of series [3]: Octanol-water partition coefficient, log P of the compound. It is filed as physicochemical.
The target of series [4] is T1, Albumin (Bos taurus, UniProt P02769). In words: Binding affinity to bovine serum albumin assessed as intrinsic binding constant. Type of series: ADME. The conditions noted are these: cattle, isolated protein.
T1 sequence (P02769 whole entry): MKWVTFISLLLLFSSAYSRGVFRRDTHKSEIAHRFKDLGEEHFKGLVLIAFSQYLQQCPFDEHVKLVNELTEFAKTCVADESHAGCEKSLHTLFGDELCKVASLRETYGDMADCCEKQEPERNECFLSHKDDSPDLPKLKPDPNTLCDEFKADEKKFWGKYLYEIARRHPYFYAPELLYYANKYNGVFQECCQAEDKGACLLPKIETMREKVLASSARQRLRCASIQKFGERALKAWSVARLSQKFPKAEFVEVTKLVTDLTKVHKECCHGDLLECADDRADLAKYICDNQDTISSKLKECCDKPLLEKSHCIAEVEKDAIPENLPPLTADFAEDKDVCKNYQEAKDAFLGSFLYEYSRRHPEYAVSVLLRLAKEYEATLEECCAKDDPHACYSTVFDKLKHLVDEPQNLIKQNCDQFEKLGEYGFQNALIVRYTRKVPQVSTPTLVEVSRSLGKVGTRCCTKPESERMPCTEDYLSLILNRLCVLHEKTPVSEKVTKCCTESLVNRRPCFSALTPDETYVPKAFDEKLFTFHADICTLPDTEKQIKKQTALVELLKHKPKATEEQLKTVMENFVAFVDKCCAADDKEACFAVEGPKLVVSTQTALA
For series [5], the target named is T1, Albumin. Description: Binding affinity to bovine serum albumin. Type of series: ADME. The conditions noted are these: cattle, isolated protein.
Series [6] addresses T1, Albumin. In words: Binding affinity to bovine serum albumin by circular dichroic probe technique. Type of series: ADME. The conditions noted are these: cattle, isolated protein.
The target in series [7] is T1, Albumin. In words: Binding affinity to bovine serum albumin high affinity site by circular dichroic probe technique. Type of series: ADME. The conditions noted are these: cattle, isolated protein. The gist of the method: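 Displacement of sulfaethidole from its primary BSA site, followed by circular dichroism. Solutions were in 0.054 M sodium phosphate, pH 7.44 (25 °C), isotonic with NaCl. Reagent concentrations were 1.45 × 10−5 and 2.11 × 10−5 M. Spectra were scanned from 420 to 265 nm in 10-mm cells, with ellipticity read at 280–286 nm, corrected for drug effect on BSA. Apparent K came from the Klotz equation (n = 1) and was extrapolated to zero drug concentration.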

The structures appear in SMILES notation.

In series [1], `CN1CCCCC1CCN1c2ccccc2Sc2ccc([S+](C)[O-])cc21` (stereo not given) [MESORIDAZINE] returned a Rm of 2.32.

As for `CN(C)CCCN1c2ccccc2Sc2ccccc21` [PROMAZINE], the pKa in series [2] was 9.42. This compound yielded a log partition coefficient (logP) in series [3] of 4.68. The compound also came in with a Rm in series [1] of 3.43. For the same compound, the “log K” value in series [4] is 3.45; in series [5], 3.95. In series [6], this compound yielded a logKa of 4.54.

`COc1ccc2c(c1)N(CCCN(C)C)c1ccccc1S2` [METHOXYPROMAZINE] returned a pKa in series [2] of 9.41. For the same compound, in series [3], the logP was 4.63. In series [1], the Rm worked out at 3.19. In addition, the “log K” value in series [5] turned out to be 4.11. This compound also returned a logKa in series [6] of 4.66.

For the compound `CN(C)CCCN1c2ccccc2Sc2ccc(C#N)cc21`, in series [2], the pKa worked out at 9.29. The Rm in series [1] was 2.94. The compound also gave a logKa in series [6] of 4.46.

For the compound `CN1CCN(CCCN2c3ccccc3Sc3ccc(C(F)(F)F)cc32)CC1` [TRIFLUOPERAZINE], the Rm in series [1] was 3.55. The compound further came in with a logKa in series [6] of 4.67.

As for `CSc1ccc2c(c1)N(CCC1CCCCN1C)c1ccccc1S2` (stereo not given) [THIORIDAZINE], the Rm in series [1] is listed as 4.51. The compound further returned a logKa in series [6] of 5.15.

`CCCC(=O)c1ccc2c(c1)N(CCCN1CCN(C)CC1)c1ccccc1S2` [BUTAPERAZINE] came in with a pKa in series [2] of 8.1. This compound also gave a Rm in series [1] of 3.37. Further, the logKa in series [6] is 4.78.

Consider `CN(C)CCCN1c2ccccc2Sc2ccc(Cl)cc21` [CHLORPROMAZINE], for which, in series [1], the Rm came to 4.12. Also, the logKa in series [6] is listed as 4.98.

`CN(C)CCCN1c2ccccc2Sc2ccc(C(F)(F)F)cc21` [TRIFLUPROMAZINE] displayed a Rm in series [1] of 4.24. The “log K” value in series [4] is recorded as 3.99; in series [5], 4.58. In series [6], this compound registered a logKa of 5.17.

In turn, `OCCN1CCN(CCCN2c3ccccc3Sc3ccc(C(F)(F)F)cc32)CC1` [FLUPHENAZINE] showed a log partition coefficient (logP) in series [3] of 4.47. In series [1], this compound gave a Rm of 3.03.

For the compound `CN1CCN(CCCN2c3ccccc3Sc3ccc(Cl)cc32)CC1` [PROCHLORPERAZINE], the Rm in series [1] came out at 3.38. Besides, the “log K” value in series [4] amounted to 3.7. Further, in series [6], the logKa is 4.59.

`CCc1nnc(NS(=O)(=O)c2ccc(N)cc2)s1` [SULFAETHIDOLE] yielded an Activity in series [7] of 2.1 ×10⁵ L/mol.

For the compound `N#Cc1ccc2c(c1)N(CCCN1CCC(O)CC1)c1ccccc1S2` [PERICIAZINE], in series [2], the pKa worked out at 8.5. Moreover, the Rm in series [1] is 2.17. The logKa in series [6] was found to be 4.12.

`CN1CCN(CCCN2c3ccccc3Sc3ccccc32)CC1` [PERAZINE] yielded a pKa in series [2] of 8.1. For the same compound, the logP in series [3] is 3.8. This compound also had a Rm in series [1] of 2.67. The entries for the “log K” value in series [4] and in series [5] were 3.33 and 4.32, respectively. The compound also yielded a logKa in series [6] of 4.36.

Consider `OCCN1CCN(CCCN2c3ccccc3Sc3ccc(Cl)cc32)CC1` [PERPHENAZINE], for which, in series [2], the pKa amounted to 7.9. Besides, the logP in series [3] was found to be 3.92. This compound yielded a Rm in series [1] of 2.74. In series [6], the logKa is 4.2.

The compound `CC(CN1CCN(CCOCCO)CC1)CN1c2ccccc2Sc2ccccc21` (stereo not given) [DIXYRAZINE] yielded a pKa in series [2] of 8. The Rm in series [1] worked out at 2.49. The logKa in series [6] is 4.21.

The values are drawn from ChEMBL document CHEMBL3272041, “Quantitative correlations between albumin binding constants and chromatographic Rm values of phenothiazine derivatives” (J Med Chem, 1977).
